The test system of test [1] is Mus musculus. As to the kind of experiment: Percent median survival time of mice injected with P388 leukemia, at a subcutaneous compound dose of 20 mg/kg. The class given is functional.
In a further test the test system is L1210. As to the kind of experiment: Inhibition of murine L1210 leukemia cell proliferation measured by the MTT assay. The class given is functional, cell-based. Conditions: Mus musculus. In a few lines:
(§1)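 Murine L1210 leukemia and B16 melanoma cells were grown in RPMI 1640 with 10% fetal calf serum, 2 mM L-glutamine, penicillin/streptomycin and 10 mM HEPES (pH 7.4). Cells were exposed to nine serial drug dilutions in triplicate for about four doubling times (L1210 48 h, B16 96 h), then read by microculture tetrazolium (MTT) assay. IC50 is the concentration halving optical density versus untreated controls, averaged over ≥2 independent experiments.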
On the technique in general: Formazan colour is commonly taken as a measure of viable cells.

The test system of test [2] is Mus musculus. As to the kind of experiment: Percent median survival time of mice injected with B16 melanoma, at a intraperitoneal compound dose of 2.5-5 mg/kg.
Test [3] deals with Mus musculus. The test is described as follows: Percent median survival time of mice injected with P388 leukemia, at a intravenous compound dose of 40 mg/kg.
Test [4] deals with Mus musculus. The test is described as follows: Long-term survivors among 14 mice infected with P388 leukemia, scored on day 60 at 40 mg/kg dose on day 1. The class given is functional. In a few lines: (§2)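 B6D2F1 mice in groups of 6–7 were inoculated ip on day 0 with 10^6 P388 cells. Dihydrochloride salts were dissolved in water and given iv on day 1 or on days 1, 5 and 9. Doses ranged from a low nontoxic dose to a toxic one. Long-term survivors were counted at day 60.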

The species named for test [5] is Mus musculus. The test is described as follows: Long-term survivors among 14 mice infected with B16 melanoma, scored on day 90 at optimal dose on days 1-9.
For a further test, the system named is B16. The test is described as follows: Inhibition of murine B16 melanoma cell proliferation measured by the MTT assay. In kind it is functional, cell-based. Conditions: Mus musculus. In a few lines: as §1
Test [6] relates to Mus musculus. The test is described as follows: Percent median survival time of mice injected with B16 melanoma, at a intraperitoneal compound dose of 2.5 mg/kg.
The test system of test [7] is Mus musculus. As to the kind of experiment: Long-term survivors among 18 mice infected with P388 leukemia, scored on day 60 at 40 mg/kg dose. In kind it is functional. In a few lines:
as §2

Test [8] concerns Mus musculus. The test is described as follows: Percent median survival time of mice intraperitoneally injected with P388 leukemia was determined from tested at 40 mg/kg at day1 dose to that of control. The class given is functional. The note with it: route intraperitoneal. In a few lines:
(§3)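 P388 leukemia in B6D2F1 mice (groups of 6–7), 10^6 cells inoculated ip on day 0. Dihydrochloride salts were dissolved in water and given iv on day 1 or on days 1, 5, 9. Three doses were tested, then five if active. %T/C = median survival treated/control × 100, reported at the optimal dose (no toxic death, weight loss <20%), from one or two representative experiments.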

Test [9] concerns Mus musculus. As to the kind of experiment: Percent median survival time of mice intraperitoneally injected with P388 leukemia was determined from tested at 10 mg/kg at day1,5,9 dose to that of control. In kind it is functional. In a few lines: as §3
In test [10] the test system is Mus musculus. As to the kind of experiment: Long-term survivors among 14 mice infected with B16 melanoma, scored on day 90 at 2.5 mg/kg dose.
Test [11] deals with Mus musculus. The test is described as follows: Long-term survivors among 12 mice infected with P388 leukemia, scored on day 60 at 10 mg/kg dose. The class given is functional. In a few lines:
as §2

Test [12] has as its system Mus musculus. The test is described as follows: Percent median survival time of mice intraperitoneally injected with P388 leukemia was determined from tested at 40 mg/kg at day1,5,9 dose to that of control. The class given is functional. Conditions: route intraperitoneal. In a few lines: as §3
Test [13] concerns Mus musculus. As to the kind of experiment: Percent median survival time of mice injected with B16 melanoma, at a intraperitoneal compound dose of 10 mg/kg.
Test [14] concerns Mus musculus. The test is described as follows: Long-term survivors among 6 mice infected with P388 leukemia, scored on day 60 at 40 mg/kg dose on day 1. The class given is functional. In a few lines:
as §2

In test [15] the test system is Mus musculus. The test is described as follows: Long-term survivors among 7 mice infected with P388 leukemia, scored on day 90 at 10 mg/kg dose. The class given is functional.
In test [16] the test system is Mus musculus. The test is described as follows: Long-term survivors among 6 mice infected with P388 leukemia, scored on day 60 at 40 mg/kg dose on day 1, 5, 9. The class given is functional. In a few lines: as §2
Test [17] relates to Mus musculus. The test is described as follows: Long-term survivors among 6 mice infected with B16 melanoma, scored on day 90 at 10 mg/kg dose.
The subject of test [18] is Mus musculus. As to the kind of experiment: Percent median survival time of mice injected with P388 leukemia, at a intravenous compound dose of 60 mg/kg.
Test [19] relates to Mus musculus. As to the kind of experiment: Long-term survivors among 6 mice infected with P388 leukemia, scored on day 60 at 60 mg/kg dose on day 1. In kind it is functional. In a few lines: as §2
The test system of test [20] is Mus musculus. As to the kind of experiment: Percent median survival time of mice intraperitoneally injected with P388 leukemia was determined from tested at 20 mg/kg at day1 dose to that of control. The class given is functional. Conditions: route intraperitoneal. In a few lines: as §3
For test [21], the system named is Mus musculus. The test is described as follows: Long-term survivors among 7 mice infected with P388 leukemia, scored on day 90 at 5 mg/kg dose. In kind it is functional.
For test [22], the system named is Mus musculus. As to the kind of experiment: Percent median survival time of mice injected with B16 melanoma, at a intraperitoneal compound dose of 5 mg/kg.
Test [23] deals with Mus musculus. As to the kind of experiment: Long-term survivors among 6 mice infected with P388 leukemia, scored on day 60 at 20 mg/kg dose on day 1, 5, 9. In kind it is functional. In a few lines:
as §2

The test system of test [24] is Mus musculus. The test is described as follows: Percent median survival time of mice intraperitoneally injected with P388 leukemia was determined from tested at 20 mg/kg at day1,5,9 dose to that of control. The note with it: route intravenous. The class given is functional. In a few lines: as §3
The subject of test [25] is Mus musculus. As to the kind of experiment: Long-term survivors among 6 mice infected with P388 leukemia, scored on day 60 at 20 mg/kg dose on day 1. In kind it is functional. In a few lines: as §2
The subject of test [26] is Mus musculus. The test is described as follows: Long-term survivors among 7 mice infected with B16 melanoma, scored on day 90 at 20 mg/kg dose.
Test [27] deals with Mus musculus. As to the kind of experiment: Long-term survivors among 6 mice infected with P388 leukemia, scored on day 60 at 7.5 mg/kg dose. In kind it is functional. In a few lines:
as §2

In test [28] the test system is Mus musculus. The test is described as follows: Percent median survival time of mice injected with P388 leukemia, at a intravenous compound dose of 7.5 mg/kg.
Test [29] relates to Mus musculus. As to the kind of experiment: Long-term survivors among 6 mice infected with P388 leukemia, scored on day 60 at 20 mg/kg dose. The class given is functional. In a few lines: as §2
Test [30] deals with Mus musculus. As to the kind of experiment: Percent median survival time of mice injected with B16 melanoma, at a intraperitoneal compound dose of 0.5 mg/kg.

Broadly, the T/C is the result in the treated group divided by that in the control group, in per cent. In general, IC50 refers to the point on the concentration scale where inhibition reaches its midpoint. As for `Cc1c2c(C(=O)NCCN(C)C)nccc2c(C)c2c1c1cc(OC(=O)CCCCC(=O)O)ccc1n2C`, the T/C with Mus musculus [1] is on record as over 600%; with Mus musculus [2], 361%; in the test on Mus musculus [3] it was over 600%. Further, the IC50 with L1210 worked out at 45.9 nM; in the test with B16 it was 6.3 nM. The LTS with Mus musculus [4] was 11; in the test filed under Mus musculus [5], 4.
Turning to `Cc1c2c(C(=O)NCCN(C)C)nccc2c(C)c2c1c1cc(O)ccc1n2C`, the T/C in the test with Mus musculus [6] is reported as 166%; in the test with Mus musculus [8], over 600%; in the test with Mus musculus [9] it was over 600%. Moreover, the figures for the LTS with Mus musculus [7], in the test on Mus musculus [10] and with Mus musculus [11] were 15, 1 and 9, respectively. Also, the IC50 with L1210 was 13.4 nM; in the test on B16 it was 3.4 nM.
Turning to `Cc1c2ccnc(C(=O)NCCN(C)C)c2cc2c3cc(OC(=O)N4CCC(N5CCCCC5)CC4)ccc3n(C)c12`, the results for the T/C with Mus musculus [12], in the test with Mus musculus [13] and with Mus musculus [8] were 169%, 161% and 133%, respectively. The LTS in the test on Mus musculus [14], in the test with Mus musculus [15] and with Mus musculus [16] was 0 in each case. Moreover, the IC50 with L1210 is 696 nM; with B16, 2690 nM.
`CC(=O)Oc1ccc2c(c1)c1cc3c(C(=O)NCCN(C)C)nccc3c(C)c1n2C`: the LTS with Mus musculus [17] is 0; with Mus musculus [16] it was 0; in the test on Mus musculus [19] it was 1. Besides, the T/C in the test on Mus musculus [13] is given as 182%; with Mus musculus [18] it was 214%; in the test with Mus musculus [3], 275%. For the same compound, the values for the IC50 in the test with L1210 and in the test with B16 were 5.1 nM and 6.1 nM, respectively.
On to `Cc1c2ccnc(C(=O)NCCN(C)C)c2cc2c3cc(OCC4C[C@@H]4c4ccccc4)ccc3n(C)c12` (some centres not stated), for which the values for the T/C with Mus musculus [20], with Mus musculus [22] and in the test on Mus musculus [24] were 102%, 94% and 99%, respectively. Moreover, the LTS in the test on Mus musculus [21], with Mus musculus [23] and in the test on Mus musculus [25] was 0 each time. Moreover, the IC50 was 374 nM with L1210 and 279 nM in the test on B16.
As to `Cc1c2cc[n+](C)cc2c(C)c2c1[nH]c1ccc(O)cc12` [ELLIPTINIUM], the LTS in the test on Mus musculus [26], in the test on Mus musculus [27] and in the test with Mus musculus [29] was 0 each time. In addition, the figures for the T/C in the test with Mus musculus [1], in the test with Mus musculus [28] and in the test with Mus musculus [30] were 138%, 112% and 133%, respectively. Also, the IC50 in the test on L1210 was 54.6 nM; in the test on B16 it was 106 nM.

Values taken from ChEMBL document CHEMBL1132144, “Synthesis of 9-O-substituted derivatives of 9-hydroxy-5, 6-dimethyl-6H-pyrido[4,3-b]carbazole-1-carboxylic acid (2-(dimethylamino)ethyl)amide and their 10- and 11-methyl analogues with improved antitumor activity” (J Med Chem, 1999).
